Measurements published in ChEMBL document CHEMBL1122395, “Tetracyclic chromophoric analogues of actinomycin D: synthesis, structure elucidation and interconvertibility from one form to another, antitumor activity, and structure-activity relationships” (1983).
Values after ≈ are worked out from the molar mass of the structure shown.

What was measured:
CCRF-CEM = assay: Growth inhibitory activity against human lymphoblastic leukemia cells(CCRF-CEM); assay type: functional; conditions: read-out: ID50 (the source's name)
Method in brief: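 Log-phase human lymphoblastic leukemia CCRF-CEM cells grown in suspension culture. Compounds dissolved in Me2SO, final growth medium contained 5% Me2SO. Test solutions kept at 0-4 °C, protected from light, homogeneity checked by HPLC before testing. ID50 reported in ng/mL.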

P388 [1] = assay: Median survival time observed in P-388 cells infected male CDF1 hybrid mice after intraperitoneal administration at 1200 ug/kg optimal dose; assay type: functional, Mus musculus
Method in brief: (§1)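 Male CDF1 mice, seven per group, given 10^6 P388 cells ip on day 0. Drugs were given ip in 10% Me2SO-saline on days 1, 5 and 9, with solutions kept at 0-4 °C, protected from light and checked for homogeneity by HPLC. A range of doses was run and the optimal nontoxic dose reported. Read-outs were median survival time, percent increase in life span, and cures (over-60-day survivors, average of two experiments).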

Mus musculus = organism: Mus musculus; assay: Male CDF1 hybrid treated mice out of seven which survived over 60 days after the treatment.; assay type: functional; method in brief: as §1
P388 [2] = assay: Percent increase in life span observed in P-388 cells infected male CDF1 hybrid mice after intraperitoneal administration at 1200 ug/kg optimal dose; assay type: functional, Mus musculus; method in brief: as §1
P388 [3] = assay: Median survival time observed in P-388 cells infected male CDF1 hybrid mice after intraperitoneal administration at 450 ug/kg optimal dose; assay type: functional, Mus musculus; method in brief: as §1
P388 [4] = assay: Percent increase in life span observed in P-388 cells infected male CDF1 hybrid mice after intraperitoneal administration at 450 ug/kg optimal dose; assay type: functional, Mus musculus; method in brief: as §1
Nucleic Acid = assay: Melting temperature of DNA-drug complex minus melting temperature of purified calf-thymus DNA; assay type: functional; conditions: Bos taurus
Method in brief: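 Calf-thymus DNA, purified. ΔTm is the Tm of the DNA-drug complex minus the Tm of DNA alone. Medium was 0.01 M phosphate buffer, pH 7.0, with EDTA.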

P388 [5] = assay: Median survival time observed in P-388 cells infected male CDF1 hybrid mice after intraperitoneal administration at 600 ug/kg optimal dose; assay type: functional, Mus musculus; method in brief: as §1
P388 [6] = assay: Percent increase in life span observed in P-388 cells infected male CDF1 hybrid mice after intraperitoneal administration at 600 ug/kg optimal dose; assay type: functional, Mus musculus; method in brief: as §1
P388 [7] = assay: Median survival time observed in P-388 cells infected male CDF1 hybrid mice after intraperitoneal administration at 750 ug/kg optimal dose; assay type: functional, Mus musculus; method in brief: as §1
P388 [8] = assay: Percent increase in life span observed in P-388 cells infected male CDF1 hybrid mice after intraperitoneal administration at 750 ug/kg optimal dose; assay type: functional, Mus musculus; method in brief: as §1
P388 [9] = assay: Median survival time observed in P-388 cells infected male CDF1 hybrid mice after intraperitoneal administration at 1800 ug/kg optimal dose; assay type: functional, Mus musculus; method in brief: as §1
P388 [10] = assay: Percent increase in life span observed in P-388 cells infected male CDF1 hybrid mice after intraperitoneal administration at 1800 ug/kg optimal dose; assay type: functional, Mus musculus; method in brief: as §1

SMILES | IC50 (CCRF-CEM) | MST (P388 [1]) | Cures (Mus musculus) | ILS (P388 [2]) | further results
Cc1ccc(C(=O)N[C@@H]2C(=O)N[C@H](C(C)C)C(=O)N3CCC[C@H]3C(=O)N(C)CC(=O)N(C)[C@@H](C(C)C)C(=O)O[C@@H]2C)c2c1Oc1c(c(C(=O)N[C@@H]3C(=O)N[C@H](C(C)C)C(=O)N4CCC[C@H]4C(=O)N(C)CC(=O)N(C)[C@@H](C(C)C)C(=O)O[C@@H]3C)c3nc(-c4ccc5ccccc5c4)c(=O)oc3c1C)N2 | 1 µg/mL (≈ 0.703 µM) | 26 days | 0 | 136% | –
Cc1nc2c(C(=O)N[C@@H]3C(=O)N[C@H](C(C)C)C(=O)N4CCC[C@H]4C(=O)N(C)CC(=O)N(C)[C@@H](C(C)C)C(=O)O[C@@H]3C)c3nc4c(C(=O)N[C@@H]5C(=O)N[C@H](C(C)C)C(=O)N6CCC[C@H]6C(=O)N(C)CC(=O)N(C)[C@@H](C(C)C)C(=O)O[C@@H]5C)cc(=O)c(C)c-4oc3c(C)c2o1 | 0.23 µg/mL (≈ 0.178 µM) | – | 1 | – | MST (P388 [3]): 31 days; ILS (P388 [4]): 182%
CCCCCCc1nc2c(C(=O)N[C@@H]3C(=O)N[C@H](C(C)C)C(=O)N4CCC[C@H]4C(=O)N(C)CC(=O)N(C)[C@@H](C(C)C)C(=O)O[C@@H]3C)c3c(c(C)c2oc1=O)Oc1c(C)ccc(C(=O)N[C@@H]2C(=O)N[C@H](C(C)C)C(=O)N4CCC[C@H]4C(=O)N(C)CC(=O)N(C)[C@@H](C(C)C)C(=O)O[C@@H]2C)c1N3 | 2.08 µg/mL (≈ 1.51 µM) | 25 days | 0 | 127% | –
Cc1nc2c(C(=O)N[C@H]3C(=O)N[C@H](C(C)C)C(=O)N4CCC[C@H]4C(=O)N(C)CC(=O)N(C)[C@@H](C(C)C)C(=O)O[C@H]3C)c3nc4c(C(=O)N[C@@H]5C(=O)N[C@H](C(C)C)C(=O)N6CCC[C@H]6C(=O)N(C)CC(=O)N(C)[C@@H](C(C)C)C(=O)O[C@@H]5C)cc(=O)c(C)c-4oc3c(C)c2o1 | – | – | – | – | ΔTm (Nucleic Acid): 1 °C
Cc1ccc(C(=O)N[C@@H]2C(=O)N[C@H](C(C)C)C(=O)N3CCC[C@H]3C(=O)N(C)CC(=O)N(C)[C@@H](C(C)C)C(=O)O[C@@H]2C)c2c1Oc1c(c(C(=O)N[C@@H]3C(=O)N[C@H](C(C)C)C(=O)N4CCC[C@H]4C(=O)N(C)CC(=O)N(C)[C@@H](C(C)C)C(=O)O[C@@H]3C)c3nc(-c4ccc(Cl)cc4Cl)c(=O)oc3c1C)N2 | 3.2 µg/mL (≈ 2.22 µM) | 28 days | 0 | 155% | –
Cc1ccc(C(=O)N[C@@H]2C(=O)N[C@H](C(C)C)C(=O)N3CCC[C@H]3C(=O)N(C)CC(=O)N(C)[C@@H](C(C)C)C(=O)O[C@@H]2C)c2c1Oc1c(c(C(=O)N[C@@H]3C(=O)N[C@H](C(C)C)C(=O)N4CCC[C@H]4C(=O)N(C)CC(=O)N(C)[C@@H](C(C)C)C(=O)O[C@@H]3C)c3nc(-c4ccccc4Cl)c(=O)oc3c1C)N2 | 1.8 µg/mL (≈ 1.28 µM) | 30 days | 1 | 172% | –
Cc1ccc(C(=O)N[C@@H]2C(=O)N[C@H](C(C)C)C(=O)N3CCC[C@H]3C(=O)N(C)CC(=O)N(C)[C@@H](C(C)C)C(=O)O[C@@H]2C)c2c1Oc1c(c(C(=O)N[C@@H]3C(=O)N[C@H](C(C)C)C(=O)N4CCC[C@H]4C(=O)N(C)CC(=O)N(C)[C@@H](C(C)C)C(=O)O[C@@H]3C)c3nc(-c4ccccc4)c(=O)oc3c1C)N2 | 0.44 µg/mL (≈ 0.321 µM) | – | 2 | – | MST (P388 [5]): 45 days; ILS (P388 [6]): 309%
Cc1c2oc3c(C)c4oc(-c5ccccc5)nc4c(C(=O)N[C@@H]4C(=O)N[C@H](C(C)C)C(=O)N5CCC[C@H]5C(=O)N(C)CC(=O)N(C)[C@@H](C(C)C)C(=O)O[C@@H]4C)c3nc-2c(C(=O)N[C@@H]2C(=O)N[C@H](C(C)C)C(=O)N3CCC[C@H]3C(=O)N(C)CC(=O)N(C)[C@@H](C(C)C)C(=O)O[C@@H]2C)cc1=O | 0.31 µg/mL (≈ 0.228 µM) | – | 2 | – | MST (P388 [7]): 44 days; ILS (P388 [8]): 300%
Cc1ccc(C(=O)N[C@@H]2C(=O)N[C@H](C(C)C)C(=O)N3CCC[C@H]3C(=O)N(C)CC(=O)N(C)[C@@H](C(C)C)C(=O)O[C@@H]2C)c2c1Oc1c(c(C(=O)N[C@@H]3C(=O)N[C@H](C(C)C)C(=O)N4CCC[C@H]4C(=O)N(C)CC(=O)N(C)[C@@H](C(C)C)C(=O)O[C@@H]3C)c3nc(-c4c(F)c(F)c(F)c(F)c4F)oc3c1C)N2 | 12.5 µg/mL (≈ 8.72 µM) | – | 0 | – | MST (P388 [9]): 19 days; ILS (P388 [10]): 72%
